Compound activity as filed in PubChem BioAssay.
An excerpt weighted towards active compounds, which were near 2.3% of everything screened.
OXTR potentiate: human OXTR potentiators, primary screen, fluorescence, CHO-OTR cells, Fluo-8 calcium; activation, % at 3 µM; Oxytocin receptor (Homo sapiens), P30559; 320,000 tested, 0.061% active; Fluo-8 calcium fluorescence, potentiator mode; 0% = oxytocin EC15, 100% = EC100;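 active = activation above that plate's cutoff, the mean activation of tested compounds plus 3 SD, cut at about 6.6% in these data, passing the limit was not always enough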
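Replication – single well per compound, singlicate · Assay system – CHO cell line stably expressing human OTR · Timing – 6 min pre-incubation, 100 s read · Measure – normalized max/min fluorescence ratio, % activation · Doses – 3.0 µM, one dose · Detection – Fluo-8 calcium dye fluorescence · Probe or stimulus – oxytocin near EC15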
TAAR1 ag: human TAAR1 agonists, primary screen, Fluo-8 calcium fluorescence, CHO RD-HGA16 cells; Trace amine-associated receptor 1 (Homo sapiens), Q96RJ0; vehicle wells 0%, saturating PEA agonist 100%; activation, % at 3 µM; 360,000 tested, 0.99% active; AID 624467, 2012;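 active = activation above the mean activation of all test compounds in the run plus 3 SD, cut at about 38% in these data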
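Signal – calcium-sensitive Fluo-8 signal, excitation 470-495, emission 515-575 nm · System – RD-HGA16 (CHO) cells co-expressing Gα16 and hTAAR1 · Incubation – 17-24 h seeding, 75 min 37 °C dye, 30 min RT · Compound dosing – 3 µM single concentration · Repeats – no replicates (n 1)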
TAAR1 antag: human TAAR1 antagonists, primary screen, Fluo-8 calcium fluorescence, CHO RD-HGA16 cells; Trace amine-associated receptor 1 (Homo sapiens), Q96RJ0; antagonist; inhibition, % at 3 µM; 360,000 tested, 1.5% active;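 active = inhibition above a per-plate cutoff, the mean inhibition of test compounds on that plate plus 3 SD, cut at about 49% in these data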
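Assay system: RD-HGA16 CHO cells with stable hTAAR1 and Gα16 / Reagent: EC80 β-phenethylamine stimulus / Doses: 3 µM, single point / Timing: dye loading 75 min at 37 °C, then 30 min room temperature / Measured by: Fluo-8 intracellular calcium dye fluorescence, real-time kinetic reads / Controls: vehicle wells and EC80 agonist wells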
V1aR counter: agonists of human V1a receptor, primary screen, counter-screen for OXTR agonist project, fluorescence, CHO-V1R cells. 320,000 tested, 0.25% active. activation, % at 3 µM. Vasopressin V1a receptor (Homo sapiens), P37288. Fluo-8 calcium fluorescence, agonist mode; 0% DMSO, 100% 3 nM vasopressin;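 active = activation above the mean activation of all tested compounds plus 3 SD, per screening run, cut at about 20% in these data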;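 also: signal is peak over basal fluorescence ratio across a 100 second FLIPR read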
Target sequence (P37288 whole entry, looked up): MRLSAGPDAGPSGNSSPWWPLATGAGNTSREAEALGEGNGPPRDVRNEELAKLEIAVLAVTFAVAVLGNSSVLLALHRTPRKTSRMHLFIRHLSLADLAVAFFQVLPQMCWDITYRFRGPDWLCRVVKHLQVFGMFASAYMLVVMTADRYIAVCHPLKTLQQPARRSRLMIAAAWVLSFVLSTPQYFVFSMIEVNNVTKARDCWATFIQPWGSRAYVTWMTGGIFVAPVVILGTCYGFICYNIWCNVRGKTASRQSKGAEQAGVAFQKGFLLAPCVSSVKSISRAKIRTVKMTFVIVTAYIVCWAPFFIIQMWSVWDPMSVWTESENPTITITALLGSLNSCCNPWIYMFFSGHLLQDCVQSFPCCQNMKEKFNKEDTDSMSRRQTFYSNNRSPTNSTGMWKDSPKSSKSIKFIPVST
OXTR agonist: human OXTR agonists, primary screen, fluorescence, CHO-OTR cells, Fluo-8 calcium | Oxytocin receptor (Homo sapiens), P30559 | Fluo-8 calcium fluorescence; normalized: DMSO 0%, oxytocin 100% | activation, % at 3 µM | 320,000 tested, 0.32% active;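 active = activation above the mean of all tested compounds plus 3 SD, cutoff set per screening run, cut at about 20% in these data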;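 also: peak over basal fluorescence ratio from a 100 s FLIPR kinetic read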
Numbers stand for hits; n = inactive; x = not tested or not shown.

SMILES	OXTR potentiate	TAAR1 ag	TAAR1 antag	V1aR counter	OXTR agonist
O=C(Nc1ccccc1)Nc1ccccc1	x	39	n	x	x
CN(C)CCNc1nc2sc3c(c2c(=O)n1CCc1ccccc1)CCCCC3	n	40	n	n	n
COc1ccc(NS(=O)(=O)c2ccc(NC(=S)NC(=O)C(C)C)cc2)cc1	n	77	n	24	20
O=C1c2ccccc2C(c2nnnn2-c2ccc3c(c2)OCCO3)N1Cc1ccc(F)cc1 (stereo not drawn)	x	n	n	x	x
Cc1cc(/C=N/NC(=O)c2cc3ccccc3o2)c(C)n1C	n	n	53.7	n	n
N#CC1=C(N)Oc2cc(O)c(Cl)cc2C1c1ccccc1F (stereo not drawn)	n	n	n	n	24.7
Cc1ccc(-c2csc(N=C(N)N)n2)c(C)c1	n	38	n	n	n
CC(=C/c1ccccc1)/C=N/NC(=O)c1ccc2nc[nH]c2c1	n	n	n	n	n
COc1ccccc1S(=O)(=O)Cc1ccc(C(=O)N2CCN(c3ccccc3)CC2)o1	n	n	n	n	n
COc1ccccc1N(C)S(=O)(=O)c1ccc(C(=O)NCC2CCCCC2)cc1	n	n	53	n	n
CCN1C(=O)C(CC(=O)Nc2ccc(OC)cc2)N(CCc2ccccc2)C1=S (stereo not drawn)	n	n	n	n	n
O=C(COc1ccc2ccc(=O)oc2c1)NCCc1c[nH]c2ccc(F)cc12	n	n	n	n	n
COC(=O)c1sccc1NC(=O)Nc1ccc(Cl)c(Cl)c1	n	n	54	n	n
CCc1cc(Cn2nc(-c3ccccc3)cc2C(=O)NCCOC)on1	n	n	n	n	n
O=c1[nH]c(=S)[nH]c2c1C(C1CCCCC1)OC(C1CCCCC1)C2 (stereo not drawn)	x	n	n	x	x
Cc1cc(=O)oc2c3c(cc(OCC(=O)NCC(=O)O)c12)OC(C)(C)CC3	n	n	n	n	n
CN(CCO)C(=O)c1nc[nH]c1C(=O)N1CCN(c2ccccc2)CC1	x	n	n	x	x
CS(=O)(=O)c1ccc(Nc2nc(C(N)Cc3ccc(F)cc3)cs2)cc1 (stereo not drawn)	x	n	n	x	x
CC(=O)Nc1ccc(C(=O)OCC(=O)NCc2cccs2)cc1	n	n	n	n	n
Cc1ccc(Cl)cc1N1CCN(C(=O)c2cc3c(=O)[nH]c4ccccc4c3n2C)CC1	n	n	51	n	n
C=C1C(=O)CC2=C1[C@](Cc1ccc(F)cc1)(C(=O)OC)N(C(=O)c1ccccc1)C2	x	n	n	x	x
COC(=O)c1c(C)oc(C)c1S(=O)(=O)NCc1ccco1	n	n	n	n	n
O=C(Nc1sc2c(c1C(=O)NCCO)CCCC2)c1ccco1	n	n	n	n	n
COc1ccc2sc(N(CCCN(C)C)C(=O)c3ccc(S(=O)(=O)N(C)Cc4ccccc4)cc3)nc2c1	n	43	n	n	n
CCOC(=O)N1CCN(C(=O)C2CCN(C(=O)c3ccccc3C)CC2)CC1	x	66	n	x	x
SMILES	OXTR potentiate	TAAR1 ag	TAAR1 antag	V1aR counter	OXTR agonist
CCOc1ccc(OCCC(=O)N2CCN(S(=O)(=O)c3ccc(OCC)cc3)CC2)cc1	n	n	n	n	n
CC(C)=CCc1c(O)ccc(C(=O)Cc2ccccc2)c1O	n	40	n	n	n
COc1ccc(OC)c(NC(=O)C2CC2c2ccccc2)c1 (stereo not drawn)	n	n	n	n	n
COc1ccc(C(=O)Nc2ccc(Cl)c(S(=O)(=O)N3CCOCC3)c2)cc1	n	n	61.0	n	n
O=C(O)C1=CC[C@@H](c2ccc(Cl)cc2)N(S(=O)(=O)c2ccc(Cl)cc2)[C@H]1c1cccc(Cl)c1	n	n	64	n	n
O=C(Nc1ccc(S(=O)(=O)N2CCOCC2)cc1)c1cc(-c2cc(Cl)ccc2O)n[nH]1	n	n	56	n	n
COc1ccc(-c2coc3c(C(=O)NCc4ccc(OC)c(OC)c4)cccc23)c(C)c1	x	n	56	x	x
CCOC(=O)C1CCN(C(=S)Nc2ccccc2)CC1	n	n	n	n	n
O=C(Nn1c(O)c(C=C2N=c3ccccc3=N2)sc1=S)c1cccc(Cl)c1	n	n	52.2	n	n
Nc1ccccc1N=c1ssnc1Cl	x	n	n	x	x
O=C(Nc1ccccc1)Nc1ccc(-n2ccc(C(F)(F)F)n2)cc1	n	n	58	n	n
CC(=O)Oc1ccc(C(=O)Cc2ccc3ccccc3n2)c(O)c1C	n	n	n	n	n
O=C(COc1ccccc1)Nc1ccccc1C(=O)NC1CC1	n	n	n	n	n
CCOC(=O)C1CCCN(C(=O)c2ccc(-c3ccc([N+](=O)[O-])cc3)o2)C1 (stereo not drawn)	n	49	n	n	n
COc1ccc(NC(=S)N2CCN(c3ccc4c(c3)C3CCN(C(=O)OCc5ccccc5)C4C3)CC2)c(OC)c1 (stereo not drawn)	x	n	n	x	x
Cc1[nH]nc(SCC(=O)NCCc2ccccc2)c1[N+](=O)[O-]	n	39	75	n	n
COc1ccc(-c2csc(NC(=S)NC(=O)c3cccs3)n2)cc1OC	x	n	49.6	x	x
CCn1c(C)nc2cc(C(=O)NNC(=O)Nc3ccc(Cl)c(Cl)c3)ccc21	n	40.9	n	n	n
O=C(Nc1nnc(SCc2ccc(F)cc2)s1)C1CC(=O)N(c2ccc3c(c2)OCCO3)C1 (stereo not drawn)	n	38	n	n	n
N#Cc1c(-c2ccc(Br)cc2)cc(-c2cccnc2)nc1N	n	n	n	n	n
Cc1ccc(C)c(C(O)c2ncc(-c3ccc(C(F)(F)F)cc3)[nH]2)c1 (stereo not drawn)	x	n	48.7	x	x
CC(C)N(Cc1nnc(-c2ccccc2Cl)o1)C(=O)COc1cccc(Cl)c1	x	n	n	x	x
Nc1c(C(=O)NCC2CCCO2)c2nc3ccccc3nc2n1-c1ccccc1 (stereo not drawn)	n	n	50	n	n
Cc1ccc(CN2C(=O)c3ccccc3C2c2nnnn2-c2ccc3c(c2)OCCO3)cc1 (stereo not drawn)	x	n	n	x	x
CC(C)(C)c1ccc(OCc2ccc(C(=O)NCc3cccnc3)o2)cc1	n	n	53	n	n
COC(=O)[C@]12CCCCC=C1N(Cc1ccc3c(c1)OCO3)C(=O)[C@H](CC(=O)N1CCCC1)C2	x	n	54	x	x
CCOC(=O)C1CCCN(C(=O)C2c3ccccc3Oc3ccccc32)C1 (stereo not drawn)	n	n	n	35	44
O=[N+]([O-])c1cc2c(c(CSc3nnc(Nc4ccccc4)s3)c1)OCOC2	n	n	53	n	n
